ChEMBL document CHEMBL4406859, “Antitumor and antiviral activities of 4-substituted 1,2,3-triazolyl-2,3-dibenzyl-L-ascorbic acid derivatives” (Eur J Med Chem, 2019)
Calls of active or inactive are those of the source. No cut-off for these calls is given here.

Columns and labels:
Reovirus sp. = assay: Antiviral activity against Reovirus infected in vero cells assessed as reduction in virus-induced cytopathogenicity incubated for 7 days by microscopic analysis; type: functional, organism-based
A549 = assay: Antiproliferative activity against human A549 cells assessed as reduction in cell viability incubated for 72 hrs by MTT assay; type: functional, cell-based; settings: A549, 72 h
How it was run: (§1)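 Cells (ATCC) grown in DMEM with 10 FBS, penicillin/streptomycin, 2 mM glutamine, 37 °C, 5 CO2. 5000 cells/well seeded; after 24 h, freshly prepared dilutions at five concentrations (0.01–100 μM) added for 72 h. MTT read-out; absorbance converted to percentage growth by NIH formulas. Two experiments in quadruplicate; IC50 by linear regression.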

CFPAC-1 = assay: Antiproliferative activity against human CFPAC-1 cells assessed as reduction in cell viability incubated for 72 hrs by MTT assay; type: functional, cell-based; settings: Homo sapiens, CFPAC-1, 72 h; read-out: IC50; how it was run: as §1
HFF = assay: Cytotoxicity against human HFF cells assessed as reduction in cell viability incubated for 72 hrs by MTT assay; type: cell-based; how it was run: as §1
MCF7 [1] = assay: Induction of apoptosis in human MCF7 cells assessed as early apoptotic cells at 2 times of cytotoxic IC50 incubated for 48 hrs by annexin V staining based inverted phase contrast fluorescence microscopy (reference value: 0 %); type: functional
HCT-116 = assay: Antiproliferative activity against human HCT116cells assessed as reduction in cell viability incubated for 72 hrs by MTT assay; type: functional, cell-based; settings: HCT-116, 72 h; how it was run: as §1
MCF7 [2] = assay: Upregulation of HIF1alpha in human MCF7 cells at cytotoxic IC50 incubated for 24 and 48 hrs by Western blot analysis; type: functional, cell-based
Human adenovirus 2 = assay: Antiviral activity against Human adenovirus 2 infected in human HELF cells assessed as reduction in virus-induced cytopathogenicity incubated for 7 days by microscopic analysis; type: functional, organism-based
Influenza A virus H3N2 [3] = assay: Antiviral activity against Influenza A virus (A/HK/7/87(H3N2)) infected in dog MDCK cells assessed as reduction in virus-induced cytopathogenicity incubated for 7 days by microscopic analysis; type: functional, organism-based; settings: A/Hong Kong/7/1987(H3N2); for EC50: 168 h
MCF7 [4] = assay: Induction of apoptosis in human MCF7 cells assessed as early apoptotic cells at 2 times of cytotoxic IC50 incubated for 24 hrs by annexin V staining based inverted phase contrast fluorescence microscopy (reference value: 0 %); type: functional
Human alphaherpesvirus 3 [5] = assay: Antiviral activity against thymidine kinase positive Varicella zoster virus infected in human HELF cells assessed as reduction in virus-induced cytopathogenicity incubated for 7 days by Giemsa staining based microscopic analysis; type: functional, organism-based; settings: Human alphaherpesvirus 3, HELF, 168 h
MCF7 [6] = assay: Induction of apoptosis in human MCF7 cells assessed as late apoptotic cells at 2 times of cytotoxic IC50 incubated for 48 hrs by annexin V staining based inverted phase contrast fluorescence microscopy (reference value: 10.60 %); type: functional
MCF7 [7] = assay: Antiproliferative activity against human MCF7 cells assessed as reduction in cell viability incubated for 72 hrs by MTT assay; type: functional, cell-based; settings: MCF7, 72 h; how it was run: as §1
Influenza B virus [8] = assay: Antiviral activity against Influenza B virus (B/Ned/537/05) infected in dog MDCK cells assessed as reduction in virus-induced cytopathogenicity incubated for 7 days by microscopic analysis; type: functional, organism-based; settings: for EC50: 168 h
SW-620 = assay: Antiproliferative activity against human SW620 cells assessed as reduction in cell viability incubated for 72 hrs by MTT assay; type: functional, cell-based; settings: SW-620, 72 h; how it was run: as §1
Human alphaherpesvirus 1 [9] = assay: Antiviral activity against Herpes simplex virus 1 KOS infected in human HELF cells assessed as reduction in virus-induced cytopathogenicity incubated for 7 days by microscopic analysis; type: functional, organism-based; settings: strain KOS
Influenza A virus H3N2 [10] = assay: Antiviral activity against Influenza A virus (A/HK/7/87(H3N2)) infected in dog MDCK cells assessed as reduction in virus-induced cytopathogenicity incubated for 7 days by MTS assay; type: functional, organism-based; settings: A/Hong Kong/7/1987(H3N2); for EC50: 168 h
Influenza A virus [11] = assay: Antiviral activity against Influenza A virus (A/Ned/378/05(H1N1)) infected in dog MDCK cells assessed as reduction in virus-induced cytopathogenicity incubated for 7 days by MTS assay; type: functional, organism-based
Human alphaherpesvirus 3 [12] = assay: Antiviral activity against thymidine kinase deficient Varicella zoster virus infected in human HELF cells assessed as reduction in virus-induced cytopathogenicity incubated for 7 days by Giemsa staining based microscopic analysis; type: functional, organism-based; settings: Human alphaherpesvirus 3, HELF, 168 h
Human alphaherpesvirus 1 [13] = assay: Antiviral activity against Herpes simplex virus 1 TK-KOS-ACV infected in human HELF cells assessed as reduction in virus-induced cytopathogenicity incubated for 7 days by microscopic analysis; type: functional, organism-based
Human alphaherpesvirus 2 = assay: Antiviral activity against Herpes simplex virus 2 G infected in human HELF cells assessed as reduction in virus-induced cytopathogenicity incubated for 7 days by microscopic analysis; type: functional, organism-based
Influenza A virus [14] = assay: Antiviral activity against Influenza A virus (A/Ned/378/05(H1N1)) infected in dog MDCK cells assessed as reduction in virus-induced cytopathogenicity incubated for 7 days by microscopic analysis; type: functional, organism-based
HepG2 = assay: Antiproliferative activity against human HepG2 cells assessed as reduction in cell viability incubated for 72 hrs by MTT assay; type: functional, cell-based; settings: HepG2, 72 h; how it was run: as §1
MCF7 [15] = assay: Induction of apoptosis in human MCF7 cells assessed as necrotic cells at 2 times of cytotoxic IC50 incubated for 24 hrs by annexin V staining based inverted phase contrast fluorescence microscopy (reference value: 0.84 %); type: functional
MCF7 [16] = assay: Induction of apoptosis in human MCF7 cells assessed as necrotic cells at 2 times of cytotoxic IC50 incubated for 24 hrs by annexin V staining based inverted phase contrast fluorescence microscopy (reference value: 0 %); type: functional
Influenza B virus [17] = assay: Antiviral activity against Influenza B virus (B/Ned/537/05) infected in dog MDCK cells assessed as reduction in virus-induced cytopathogenicity incubated for 7 days by MTS assay; type: functional, organism-based; settings: for EC50: 168 h
MCF7 [18] = assay: Downregulation of NOS2 in human MCF7 cells at cytotoxic IC50 incubated for 24 and 48 hrs by Western blot analysis; type: functional, cell-based
Coxsackievirus B4 = assay: Antiviral activity against Human coxsackievirus B4 infected in vero cells assessed as reduction in virus-induced cytopathogenicity incubated for 7 days by microscopic analysis; type: functional, organism-based
Human coronavirus 229E = assay: Antiviral activity against Human coronavirus 229E infected in human HELF cells assessed as reduction in virus-induced cytopathogenicity incubated for 7 days by microscopic analysis; type: functional, organism-based
Cytomegalovirus [19] = assay: Antiviral activity against Cytomegalovirus AD169 infected in human HELF cells assessed as reduction in virus-induced cytopathogenicity incubated for 7 days by Giemsa staining based microscopic analysis; type: functional, organism-based; settings: Human betaherpesvirus 5, AD169, HELF, 168 h
How it was run: (§2)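 Confluent HEL fibroblasts infected with CMV (Davis or AD-169) at 100 PFU/well for 2 h. Residual virus removed, then medium with graded compound concentrations added (duplicate). Incubated 7 days at 37 °C. Cytopathogenicity scored microscopically after ethanol fixation and Giemsa staining. EC50 read from plots of % cytopathogenicity versus concentration.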

HeLa = assay: Antiproliferative activity against human HeLa cells assessed as reduction in cell viability incubated for 72 hrs by MTT assay; type: functional, cell-based; how it was run: as §1
Cytomegalovirus [20] = assay: Antiviral activity against Cytomegalovirus Davis infected in human HELF cells assessed as reduction in virus-induced cytopathogenicity incubated for 7 days by Giemsa staining based microscopic analysis; type: functional, organism-based; settings: Human betaherpesvirus 5, Davis, 168 h; how it was run: as §2
[21] = Cytotoxicity against human HELF cells assessed as minimum cytotoxic concentration by observing alteration in cell morphology incubated for 3 days by microscopic analysis; type: cell-based; settings: HELF cells
How it was run: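 Read-out is the minimum cytotoxic concentration (MCC): the lowest compound concentration giving a microscopically detectable change in cell morphology. Measured on confluent human embryonic lung (HEL) fibroblast cultures exposed to a range of compound concentrations.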

Sindbis virus = assay: Antiviral activity against Sindbis virus infected in vero cells assessed as reduction in virus-induced cytopathogenicity incubated for 7 days by microscopic analysis; type: functional, organism-based
MCF7 [22] = assay: Induction of apoptosis in human MCF7 cells assessed as late apoptotic cells at 2 times of cytotoxic IC50 incubated for 24 hrs by annexin V staining based inverted phase contrast fluorescence microscopy (reference value: […]); type: functional
MDCK = assay: (§3) Cytotoxicity against dog MDCK cells assessed as reduction in cell viability incubated for 3 days by coulter counter method; type: cell-based, Canis lupus familiaris; settings: mdck, 72 h
[23] = Cytotoxicity against dog MDCK cells assessed as minimum cytotoxic concentration by observing alteration in cell morphology incubated for 3 days by microscopic analysis; type: cell-based, Canis lupus familiaris
[24] = as §3; type: cell-based, Canis lupus familiaris; settings: MDCK cells
[25] = Cytotoxicity against human HELF cells assessed as reduction in cell viability incubated for 3 days by coulter counter method; type: cell-based; settings: 72 h
How it was run: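 HEL cells seeded at 5 x 10^3/well and allowed to proliferate 24 h, then exposed to graded compound concentrations for 3 days at 37 °C. Cell number counted with a Coulter counter.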

[26] = Influenza A virus, A/Ned/378/05(H1N1), MDCK, 168 h

| Compound | Activity (Reovirus sp.) | IC50 (A549) [µM] | IC50 (CFPAC-1) [µM] | IC50 (HFF) [µM] | IC50 (HCT-116) [µM] | Activity (Human adenovirus 2) | Activity (Influenza A virus H3N2 [3]) | EC50 (Human alphaherpesvirus 3 [5]) [µM] | IC50 (MCF7 [7]) [µM] | Activity (Influenza B virus [8]) | IC50 (SW-620) [µM] | Activity (Human alphaherpesvirus 1 [9]) | Activity (Influenza A virus H3N2 [10]) | Activity (Influenza A virus [11]) | EC50 (Human alphaherpesvirus 3 [12]) [µM] | Activity (Human alphaherpesvirus 1 [13]) | Activity (Human alphaherpesvirus 2) | Activity (Influenza A virus [14]) | IC50 (HepG2) [µM] | MCC at 72 h [21] [µM] | further results |
| --- | --- | --- | --- | --- | --- | --- | --- | --- | --- | --- | --- | --- | --- | --- | --- | --- | --- | --- | --- | --- | --- |
| CCCCCCCCCCc1cn(C[C@H](O)[C@H]2OC(=O)C(OCc3ccccc3)=C2OCc2ccccc2)nn1 | inactive | 6.75 | 40.3 | > 100 | 28.8 | inactive | inactive | 7.76 | 0.08 | inactive | 45.1 | inactive | inactive | inactive | 10.7 | inactive | inactive | inactive | 12.2 | 20 | Activity (MCF7 [1]): 13.4%; Activity (MCF7 [2]): Active; Activity (MCF7 [4]): 0%; Activity (MCF7 [6]): 35.3%; Activity (MCF7 [15]): 8.76%; Activity (MCF7 [16]): 11.36%; Activity (Influenza B virus [17]): inactive; Activity (MCF7 [18]): Active; Activity (Coxsackievirus B4): inactive; Activity (Human coronavirus 229E): inactive; EC50 (Cytomegalovirus [19]): > 4 µM; IC50 (HeLa): 22.9 µM; EC50 (Cytomegalovirus [20]): > 4 µM; Activity (Sindbis virus): inactive; Activity (MCF7 [22]): 1.68% |
| NC12CC3CC(CC(C3)C1)C2 [AMANTADINE] |  |  |  |  |  |  |  |  |  |  |  |  |  |  |  |  |  |  |  |  | EC50 (Influenza A virus H3N2 [3]): 0.2 µM; EC50 (Influenza B virus [8]): > 100 µM; EC50 (Influenza A virus H3N2 [10]): 0.03 µM; EC50 (Influenza A virus [11]): 22.6 µM; EC50 (Influenza A virus [14]; [26]): 20 µM; CC50 (MDCK): > 100 µM; EC50 (Influenza B virus [17]): > 100 µM; MCC at 72 h [23]: > 100 µM |
| NC(=O)c1ncn([C@@H]2O[C@H](CO)[C@@H](O)[C@H]2O)n1 [RIBAVIRIN] |  |  |  |  |  |  |  |  |  |  |  |  |  |  |  |  |  |  |  | > 250 | EC50 (Influenza A virus H3N2 [3]): 2.3 µM; EC50 (Influenza B virus [8]): 5.6 µM; EC50 (Influenza A virus H3N2 [10]): 1.4 µM; EC50 (Influenza A virus [11]; [26]): 18.2 µM; EC50 (Influenza A virus [14]): 8.9 µM; CC50 at 72 h [24]: > 100 µM; EC50 (Influenza B virus [17]): 4.6 µM; MCC at 72 h [23]: > 100 µM |
| Cc1ccc(-c2cn(C/C=C3\OC(=O)C(OCc4ccccc4)=C3OCc3ccccc3)nn2)cc1 | inactive | > 100 | > 100 | > 100 | > 100 | inactive | inactive | > 4 | > 100 | inactive | > 100 | inactive | inactive | inactive | 27.6 | inactive | inactive | inactive | > 100 | 20 | CC50 [25]: > 100 µM; Activity (Influenza B virus [17]): inactive; Activity (Coxsackievirus B4): inactive; Activity (Human coronavirus 229E): inactive; EC50 (Cytomegalovirus [19]): 8.94 µM; IC50 (HeLa): 7.48 µM; EC50 (Cytomegalovirus [20]): 5.66 µM; Activity (Sindbis virus): inactive |
